Data reported in ChEMBL document CHEMBL1125775 (J Med Chem, 1991).
Each block holds one compound with its values, some of them ahead of it.

Columns and labels:
[1] = target: T1, Adrenergic receptor alpha-1 (Rattus norvegicus, UniProt P15823+P23944+P43140); test: Binding affinity against alpha-1 adrenergic receptor; type: protein assay
T1 sequence (P15823 whole entry): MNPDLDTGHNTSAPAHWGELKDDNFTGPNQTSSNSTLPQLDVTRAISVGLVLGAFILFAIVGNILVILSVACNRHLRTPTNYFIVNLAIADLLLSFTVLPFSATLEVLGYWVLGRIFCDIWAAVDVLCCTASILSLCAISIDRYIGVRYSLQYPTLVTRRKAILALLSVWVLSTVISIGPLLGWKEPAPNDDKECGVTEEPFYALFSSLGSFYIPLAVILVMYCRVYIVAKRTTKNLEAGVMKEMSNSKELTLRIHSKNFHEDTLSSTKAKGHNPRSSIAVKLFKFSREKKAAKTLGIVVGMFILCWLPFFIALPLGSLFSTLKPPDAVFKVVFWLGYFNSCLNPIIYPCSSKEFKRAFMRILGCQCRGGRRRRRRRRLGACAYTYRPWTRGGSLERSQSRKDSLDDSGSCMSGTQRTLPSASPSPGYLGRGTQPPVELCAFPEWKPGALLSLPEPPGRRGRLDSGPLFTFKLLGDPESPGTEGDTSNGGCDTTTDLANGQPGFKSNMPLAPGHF
T1 sequence (P23944 whole entry): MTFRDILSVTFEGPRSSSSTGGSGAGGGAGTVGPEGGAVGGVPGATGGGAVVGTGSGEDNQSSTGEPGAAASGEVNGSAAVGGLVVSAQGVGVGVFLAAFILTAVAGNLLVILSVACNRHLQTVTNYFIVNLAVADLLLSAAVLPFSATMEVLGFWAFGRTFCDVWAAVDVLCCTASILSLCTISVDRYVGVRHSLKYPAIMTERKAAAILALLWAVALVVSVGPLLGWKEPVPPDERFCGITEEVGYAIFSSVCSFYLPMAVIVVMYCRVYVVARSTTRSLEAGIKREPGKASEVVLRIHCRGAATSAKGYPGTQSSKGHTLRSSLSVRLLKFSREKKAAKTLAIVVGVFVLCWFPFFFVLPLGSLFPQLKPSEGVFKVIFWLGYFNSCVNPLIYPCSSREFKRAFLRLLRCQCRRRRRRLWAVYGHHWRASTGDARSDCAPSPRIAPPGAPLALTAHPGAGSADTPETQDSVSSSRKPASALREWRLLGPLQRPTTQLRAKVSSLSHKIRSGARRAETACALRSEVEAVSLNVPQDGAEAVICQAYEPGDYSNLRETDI
T1 sequence (P43140 whole entry): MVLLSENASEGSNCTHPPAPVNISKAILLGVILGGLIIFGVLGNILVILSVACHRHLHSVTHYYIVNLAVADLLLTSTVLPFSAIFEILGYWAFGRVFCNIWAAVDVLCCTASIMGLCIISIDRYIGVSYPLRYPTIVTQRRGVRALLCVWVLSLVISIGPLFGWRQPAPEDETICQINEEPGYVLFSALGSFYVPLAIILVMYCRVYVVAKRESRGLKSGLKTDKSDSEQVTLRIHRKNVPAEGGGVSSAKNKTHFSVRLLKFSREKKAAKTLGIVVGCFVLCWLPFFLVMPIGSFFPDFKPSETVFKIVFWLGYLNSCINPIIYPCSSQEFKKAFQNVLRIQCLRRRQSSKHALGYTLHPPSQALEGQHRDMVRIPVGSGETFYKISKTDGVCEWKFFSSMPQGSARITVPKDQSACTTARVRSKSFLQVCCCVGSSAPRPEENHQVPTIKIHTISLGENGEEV
Method in brief: (§1)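 Radioligand binding at α1 adrenergic receptors using [3H]prazosin in a standard binding assay.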

[2] = target: T2, 5-hydroxytryptamine receptor 1A (Mus musculus, UniProt Q64264); test: Compound was tested for the binding affinity against 5-hydroxytryptamine 1A receptor by using [3H]DPAT as radioligand
T2 sequence (Q64264 whole entry): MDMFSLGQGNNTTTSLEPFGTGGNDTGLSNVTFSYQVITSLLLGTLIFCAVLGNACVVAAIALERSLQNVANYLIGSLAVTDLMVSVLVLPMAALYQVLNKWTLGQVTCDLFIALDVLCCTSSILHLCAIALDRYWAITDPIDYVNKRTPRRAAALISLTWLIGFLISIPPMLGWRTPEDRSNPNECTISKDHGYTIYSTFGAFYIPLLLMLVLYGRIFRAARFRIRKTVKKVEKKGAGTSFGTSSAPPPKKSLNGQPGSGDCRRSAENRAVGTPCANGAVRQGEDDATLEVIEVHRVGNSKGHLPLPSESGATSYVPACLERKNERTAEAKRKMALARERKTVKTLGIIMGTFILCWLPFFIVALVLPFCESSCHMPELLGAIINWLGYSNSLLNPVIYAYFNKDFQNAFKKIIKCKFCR

[3] = target: Muscarinic acetylcholine receptor M3 (Rattus norvegicus, UniProt P08483); test: Compound was tested for the binding affinity against muscarinic acetylcholine receptorby using [3H]QNB as radioligand
Chain of Muscarinic acetylcholine receptor M3 (P08483 whole entry): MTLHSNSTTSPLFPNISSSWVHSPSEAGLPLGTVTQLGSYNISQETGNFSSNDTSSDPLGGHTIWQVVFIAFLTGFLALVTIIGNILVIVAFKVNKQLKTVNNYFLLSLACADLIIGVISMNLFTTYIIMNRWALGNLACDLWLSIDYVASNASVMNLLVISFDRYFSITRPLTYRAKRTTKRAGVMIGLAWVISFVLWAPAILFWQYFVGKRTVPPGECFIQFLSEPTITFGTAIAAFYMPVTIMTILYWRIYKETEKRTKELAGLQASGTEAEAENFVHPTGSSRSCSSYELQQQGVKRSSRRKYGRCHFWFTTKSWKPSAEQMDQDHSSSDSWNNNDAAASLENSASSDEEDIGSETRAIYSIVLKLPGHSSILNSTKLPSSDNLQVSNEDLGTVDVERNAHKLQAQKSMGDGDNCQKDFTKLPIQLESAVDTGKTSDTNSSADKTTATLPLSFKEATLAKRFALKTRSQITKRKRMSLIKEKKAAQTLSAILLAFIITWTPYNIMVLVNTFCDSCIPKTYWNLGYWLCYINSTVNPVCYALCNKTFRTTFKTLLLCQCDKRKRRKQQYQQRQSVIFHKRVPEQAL

D(2) dopamine receptor = D(2) dopamine receptor (Homo sapiens, UniProt P14416); test: Compound was tested for the binding affinity against dopamine receptor D2 by using [3H]spiperone as radioligand
Chain of D(2) dopamine receptor (P14416 whole entry): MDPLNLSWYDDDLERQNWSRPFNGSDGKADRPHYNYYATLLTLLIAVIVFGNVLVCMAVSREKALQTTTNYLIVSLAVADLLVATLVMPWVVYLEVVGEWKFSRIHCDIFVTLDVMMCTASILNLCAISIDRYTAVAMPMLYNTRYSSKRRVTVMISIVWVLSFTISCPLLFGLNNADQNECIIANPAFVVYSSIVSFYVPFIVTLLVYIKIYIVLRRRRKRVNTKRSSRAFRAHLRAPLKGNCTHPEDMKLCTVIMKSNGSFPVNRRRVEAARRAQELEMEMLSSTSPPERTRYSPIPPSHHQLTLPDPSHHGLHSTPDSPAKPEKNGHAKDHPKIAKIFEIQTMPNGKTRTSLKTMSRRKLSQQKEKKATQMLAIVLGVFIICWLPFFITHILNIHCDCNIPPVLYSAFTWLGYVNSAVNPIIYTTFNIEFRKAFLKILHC

Histamine H1 receptor = Histamine H1 receptor (Homo sapiens, UniProt P35367); test: Compound was tested for the binding affinity against histamine H1 receptor by using [3H]mepyramine as radioligand
Chain of Histamine H1 receptor (P35367 whole entry): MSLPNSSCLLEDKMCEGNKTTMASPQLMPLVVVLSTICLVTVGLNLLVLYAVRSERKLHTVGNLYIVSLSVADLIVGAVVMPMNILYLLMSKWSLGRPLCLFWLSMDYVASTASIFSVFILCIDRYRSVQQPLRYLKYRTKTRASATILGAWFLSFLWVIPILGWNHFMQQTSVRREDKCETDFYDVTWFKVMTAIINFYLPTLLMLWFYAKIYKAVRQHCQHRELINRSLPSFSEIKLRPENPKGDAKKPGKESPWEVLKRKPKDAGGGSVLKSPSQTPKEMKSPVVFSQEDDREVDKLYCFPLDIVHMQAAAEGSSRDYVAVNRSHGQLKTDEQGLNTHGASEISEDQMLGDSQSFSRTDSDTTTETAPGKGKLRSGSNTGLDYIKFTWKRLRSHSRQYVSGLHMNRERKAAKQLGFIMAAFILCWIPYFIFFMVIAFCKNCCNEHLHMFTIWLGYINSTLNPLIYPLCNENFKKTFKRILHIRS

[4] = target: T1, Adrenergic receptor alpha-1; test: Compound was tested for the binding affinity against Alpha-1 adrenergic receptor; type: protein assay; method in brief: as §1
Mu-type opioid receptor = Mu-type opioid receptor (Homo sapiens, UniProt P35372); test: Compound was tested for the binding affinity against opioid receptor mu by using [3H]naloxone as radioligand
Chain of Mu-type opioid receptor (P35372 whole entry): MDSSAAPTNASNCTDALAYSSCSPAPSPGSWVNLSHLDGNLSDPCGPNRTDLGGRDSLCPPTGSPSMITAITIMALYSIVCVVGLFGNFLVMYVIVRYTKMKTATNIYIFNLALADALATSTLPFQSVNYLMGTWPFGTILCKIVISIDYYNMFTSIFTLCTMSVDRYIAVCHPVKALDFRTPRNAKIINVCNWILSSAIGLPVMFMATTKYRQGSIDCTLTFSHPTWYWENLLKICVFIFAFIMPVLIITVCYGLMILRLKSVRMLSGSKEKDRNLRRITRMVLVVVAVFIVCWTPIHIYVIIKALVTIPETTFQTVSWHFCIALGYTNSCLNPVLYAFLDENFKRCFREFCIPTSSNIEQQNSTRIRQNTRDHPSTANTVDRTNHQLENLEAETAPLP

[5] = target: 5-hydroxytryptamine receptor 2A (Bos taurus, UniProt Q75Z89); test: Compound was tested for the binding affinity against 5-hydroxytryptamine 2 receptor by using [3H]ketanserin as radioligand
Chain of 5-hydroxytryptamine receptor 2A (Q75Z89 whole entry): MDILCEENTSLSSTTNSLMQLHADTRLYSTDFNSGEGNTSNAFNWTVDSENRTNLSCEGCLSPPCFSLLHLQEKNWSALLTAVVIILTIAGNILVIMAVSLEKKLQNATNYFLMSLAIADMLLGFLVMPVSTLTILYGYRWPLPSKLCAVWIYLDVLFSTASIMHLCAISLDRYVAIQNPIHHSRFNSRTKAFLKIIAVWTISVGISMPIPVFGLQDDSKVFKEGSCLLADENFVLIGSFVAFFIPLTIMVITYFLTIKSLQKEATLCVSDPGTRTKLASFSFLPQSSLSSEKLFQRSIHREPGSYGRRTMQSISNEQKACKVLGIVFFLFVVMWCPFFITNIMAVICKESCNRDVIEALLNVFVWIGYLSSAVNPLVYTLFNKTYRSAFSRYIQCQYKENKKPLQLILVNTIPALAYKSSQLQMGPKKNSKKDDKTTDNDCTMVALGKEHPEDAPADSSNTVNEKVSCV

D(1A) dopamine receptor = D(1A) dopamine receptor (Mus musculus, UniProt Q61616); test: Compound was tested for the binding affinity against dopamine receptor D1 by using [3H]-SCH- 23390 as radioligand
Chain of D(1A) dopamine receptor (Q61616 whole entry): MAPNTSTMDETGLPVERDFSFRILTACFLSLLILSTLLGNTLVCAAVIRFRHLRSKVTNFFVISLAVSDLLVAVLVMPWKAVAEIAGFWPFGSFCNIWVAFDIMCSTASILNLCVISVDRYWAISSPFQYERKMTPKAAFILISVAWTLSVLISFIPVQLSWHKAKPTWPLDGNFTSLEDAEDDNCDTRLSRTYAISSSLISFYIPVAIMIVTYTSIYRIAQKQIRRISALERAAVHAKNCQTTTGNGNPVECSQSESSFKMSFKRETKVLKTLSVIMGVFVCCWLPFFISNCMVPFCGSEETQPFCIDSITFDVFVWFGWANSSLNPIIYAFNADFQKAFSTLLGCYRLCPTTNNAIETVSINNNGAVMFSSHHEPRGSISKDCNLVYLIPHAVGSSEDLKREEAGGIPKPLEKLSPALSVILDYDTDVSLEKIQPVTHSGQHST

[6] = system: Alpha-1 adrenergic receptor versus NMDA receptor; test: (§2) Therapeutic index is the ratio of IC50 value for Alpha-1 adrenergic receptor to that for NMDA.; details: read-out: TI
Method in brief: (§3)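 Selectivity index calculated as α1 adrenergic potency ([3H]prazosin binding) divided by activity in the rat hippocampal culture glutamate-neurotoxicity model.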

Glutamate NMDA receptor = test: N-methyl-D-aspartate glutamate receptor antagonistic activity in cell culture(CC)model; type: functional
Method in brief: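 Functional NMDA antagonism in rat hippocampal cell cultures. Read-out is protection of the cultured neurons against toxicity from extracellularly applied glutamate (the glutamate-induced hippocampal neurodegeneration model).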

[7] = as §2; method in brief: as §3

Compound: C[C@@H]([C@H](O)c1ccc(F)cc1)N1CCC(Cc2ccccc2)CC1
selectivity ratio [6]: 0.94 | IC50 [1]: 220 nM

Compound: OC(CN1CCC(Cc2ccccc2)CC1)c1ccccc1 (stereo not given)
selectivity ratio [6]: 0.43 | IC50 (Glutamate NMDA receptor): 5000 nM | IC50 [1]: 2133 nM

Compound: C[C@@H]([C@H](O)c1ccccc1)N1CCC(Cc2ccccc2)CC1
selectivity ratio [6]: 0.28 | IC50 [1]: 573 nM

Compound: CC(CO)N1CCC(Cc2ccccc2)CC1 (stereo not given)
IC50 (Glutamate NMDA receptor): > 10000 nM | IC50 [1]: > 10000 nM

Compound: C[C@@H]([C@@H](O)c1ccc(O)cc1)N1CCN(Cc2ccccc2)CC1
IC50 [4]: 4633 nM | IC50 (Glutamate NMDA receptor): 10000 nM

Compound: CC(Cc1ccc(O)cc1)N1CCC(Cc2ccccc2)CC1 (stereo not given)
selectivity ratio [6]: 0.85 | IC50 (Glutamate NMDA receptor): 153 nM | IC50 [1]: 130 nM

Compound: CCCC1CCN([C@@H](C)[C@@H](O)c2ccc(O)cc2)CC1
selectivity ratio [6]: 0.61 | IC50 (Glutamate NMDA receptor): 6300 nM | IC50 [1]: 2867 nM

Compound: C[C@@H]([C@H](O)c1ccc(O)cc1)N1CCCCC1
IC50 (Glutamate NMDA receptor): > 10000 nM | IC50 [1]: > 10000 nM

Compound: C[C@@H]([C@@H](O)c1ccc(O)cc1)N1CCN(C(=O)c2ccccc2)CC1
IC50 (Glutamate NMDA receptor): > 10000 nM | IC50 [1]: > 10000 nM

Compound: C[C@@H]([C@@H](O)c1ccc(F)cc1)N1CCC(Cc2ccccc2)CC1
selectivity ratio [6]: 25.6 | IC50 (Glutamate NMDA receptor): 100 nM | IC50 [1]: 2566 nM

Compound: C[C@@H]([C@@H](O)c1ccc(O)cc1)N1CCCCC1
IC50 (Glutamate NMDA receptor): > 10000 nM | IC50 [1]: > 10000 nM

Compound: c1ccc(CCN2CCC(Cc3ccccc3)CC2)cc1
selectivity ratio [6]: 1.19 | IC50 (Glutamate NMDA receptor): 290 nM | IC50 [1]: 347 nM

Compound: C[C@@H]([C@@H](O)c1ccccc1)N1CCC(Cc2ccccc2)CC1
selectivity ratio [6]: 0.92 | IC50 (Glutamate NMDA receptor): 3700 nM | IC50 [1]: 3400 nM

The next lines start with results.

IC50 [1]: 629 nM
Compound: C[C@@H]([C@@H](O)c1ccc(O)cc1)N1CCC(Cc2ccccc2)CC1 (stereo in doubt; 19) [(S)-IFENPRODIL]

IC50 [2]: 238 nM | IC50 [3]: > 1000 nM | IC50 (D(2) dopamine receptor): > 1000 nM | IC50 (Histamine H1 receptor): 1000 nM | IC50 [4]: 100 nM | IC50 (Mu-type opioid receptor): > 1000 nM | IC50 [5]: 610 nM | IC50 (D(1A) dopamine receptor): > 1000 nM
Compound: CC(C(O)c1ccc(O)cc1)N1CCC(Cc2ccccc2)CC1 (stereo not given) [IFENPRODIL]

IC50 [4]: 843 nM
Compound: C[C@@H]([C@@H](O)c1ccc(O)cc1)N1CCC(Cc2ccccc2)CC1 (stereo in doubt; 2) [(S)-IFENPRODIL]

IC50 [1]: 135 nM
Compound: C[C@@H]([C@H](O)c1ccc(O)cc1)N1CCC(Cc2ccccc2)CC1 [(R,S)-IFENPRODIL]

IC50 [1]: 2306 nM
Compound: C[C@@H]([C@@H](O)c1ccc(O)cc1)N1CCC(Cc2ccccc2)CC1 (stereo in doubt; 18) [(S)-IFENPRODIL]
TI [7]: 48
